In ChEMBL document CHEMBL2390925, “Further studies on 2-arylacetamide pyridazin-3(2H)-ones: design, synthesis and evaluation of 4,6-disubstituted analogs as formyl peptide receptors (FPRs) agonists” (Eur J Med Chem, 2013):

Legend:
[1] = tested on: HL-60; assay: Effect on Ca2+ mobilization in human wild type HL60 cells; type: functional, cell-based
In short: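 Wild-type, non-transfected HL-60 cells, grown without G418, were run in the same Fluo-4 Ca2+ flux assay. Fluorescence was monitored every 5 s for 240 s at room temperature.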

[2] = tested on: HL-60; assay: Cytotoxicity against human wild type HL60 cells at 5 to 20 uM after 60 mins by CellTitre-Glo luminescent assay; type: cell-based; conditions: hl-60, 1 h
In short: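 Wild-type HL-60 cells at 3×10^4 cells/well were exposed to 5, 10 or 20 µM compound for 60 min at 37 °C in 5% CO2. Samples were equilibrated to room temperature for 30 min before the CellTiter-Glo luminescence read. Triplicate samples; the experiment was representative of two.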

[3] = biological target: T1, N-formyl peptide receptor 3 (Homo sapiens, UniProt P25089); assay: Agonist activity at FPR3 (unknown origin) transfected in human HL60 cells assessed as induction of Ca2+ mobilization; type: cell-based, HL-60
T1 sequence (P25089 whole entry): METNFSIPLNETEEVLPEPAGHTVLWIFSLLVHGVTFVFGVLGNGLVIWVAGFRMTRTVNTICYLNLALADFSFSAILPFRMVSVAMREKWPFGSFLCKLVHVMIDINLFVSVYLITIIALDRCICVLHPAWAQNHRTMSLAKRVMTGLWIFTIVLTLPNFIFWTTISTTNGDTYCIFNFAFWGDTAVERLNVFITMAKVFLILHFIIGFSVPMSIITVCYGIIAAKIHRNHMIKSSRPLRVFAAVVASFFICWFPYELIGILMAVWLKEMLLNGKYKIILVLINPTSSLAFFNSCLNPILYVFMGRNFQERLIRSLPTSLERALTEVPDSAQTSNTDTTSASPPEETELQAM

[4] = biological target: T2, fMet-Leu-Phe receptor (Homo sapiens, UniProt P21462); assay: Agonist activity at FPR1 (unknown origin) transfected in human HL60 cells assessed as induction of Ca2+ mobilization; type: functional, cell-based, HL-60
T2 sequence (P21462 whole entry): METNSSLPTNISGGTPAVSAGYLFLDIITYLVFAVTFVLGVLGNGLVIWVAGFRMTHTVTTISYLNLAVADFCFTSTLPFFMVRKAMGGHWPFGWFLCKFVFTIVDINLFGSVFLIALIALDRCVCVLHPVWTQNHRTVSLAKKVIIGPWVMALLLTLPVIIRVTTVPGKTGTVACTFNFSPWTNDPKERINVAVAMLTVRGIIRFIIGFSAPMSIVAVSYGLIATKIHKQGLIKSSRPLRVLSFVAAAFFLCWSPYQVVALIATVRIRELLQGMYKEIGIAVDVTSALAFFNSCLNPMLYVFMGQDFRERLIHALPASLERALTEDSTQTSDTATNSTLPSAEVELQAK

[5] = biological target: T3, N-formyl peptide receptor 2 (Homo sapiens) (UniProt P25090); assay: Agonist activity at FPR2 (unknown origin) transfected in human HL60 cells assessed as induction of Ca2+ mobilization relative to WKYMVm; type: functional, cell-based; conditions: HL-60
T3 sequence (whole entry): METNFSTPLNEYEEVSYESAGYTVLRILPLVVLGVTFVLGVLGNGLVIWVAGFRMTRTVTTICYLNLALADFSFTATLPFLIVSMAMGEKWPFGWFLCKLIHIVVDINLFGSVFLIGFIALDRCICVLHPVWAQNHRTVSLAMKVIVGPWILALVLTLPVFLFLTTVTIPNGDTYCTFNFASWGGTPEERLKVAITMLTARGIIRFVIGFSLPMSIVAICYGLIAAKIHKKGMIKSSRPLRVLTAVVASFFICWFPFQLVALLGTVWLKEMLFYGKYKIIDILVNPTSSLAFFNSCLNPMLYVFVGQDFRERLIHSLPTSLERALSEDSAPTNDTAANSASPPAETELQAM
In short: (§1)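 Same Fluo-4 Ca2+ flux in transfected HL-60 cells. The peak fluorescence change over baseline was normalized to 5 nM fMLF for FPR1 cells and to 5 nM WKYMVm for FPR2 and FPR3 cells, each taken as 100%. Efficacy was read from 5–6 point dose-response curves.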

[6] = biological target: T4, fMet-Leu-Phe receptor (Homo sapiens) (UniProt P21462); assay: Agonist activity at FPR1 (unknown origin) transfected in human HL60 cells assessed as induction of Ca2+ mobilization relative to fMLF; type: functional, cell-based; conditions: HL-60; in short: as §1
T4 sequence (whole entry): T2 sequence (P21462 whole entry)

[7] = biological target: T5, N-formyl peptide receptor 2 (Homo sapiens, UniProt P25090); assay: Agonist activity at FPR2 (unknown origin) transfected in human HL60 cells assessed as induction of Ca2+ mobilization; type: functional, cell-based, HL-60
T5 sequence (P25090 whole entry): T3 sequence (whole entry)

[8] = biological target: fMet-Leu-Phe receptor 1/2 (Homo sapiens) (UniProt P21462+P25090); assay: Agonist activity at FPR1/FPR2 in human neutrophils assessed as induction of Ca2+ mobilization relative to fMLF; type: functional
In short: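 Neutrophils from healthy donors were isolated by dextran sedimentation, Histopaque 1077 gradient and hypotonic red cell lysis. […] Peak response was normalized to 5 nM fMLF as 100%. EC50 comes from 5–6 point curves, mean of three experiments with different donors.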

[9] = tested on: Neutrophil; assay: Induction of chemotaxis in human neutrophils assessed as cell migration after 60 mins by CellTitre-Glo luminescent assay; type: functional, cell-based; conditions: 1 h
In short: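 Migration ran 60 min at 37 °C in 5% CO2. Migrated cells were counted by ATP luminescence against a neutrophil standard curve and expressed as % of spontaneous migration. EC50 comes from nonlinear regression of dose-response curves.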

[10] = biological target: T6, fMet-Leu-Phe receptor 1/2 (Homo sapiens, UniProt P21462+P25090); assay: Agonist activity at FPR1/FPR2 in human neutrophils assessed as induction of Ca2+ mobilization; type: functional
T6 sequence (P21462 whole entry): T2 sequence (P21462 whole entry)
T6 sequence (P25090 whole entry): T3 sequence (whole entry)

[11] = biological target: T7, N-formyl peptide receptor 3 (Homo sapiens) (UniProt P25089); assay: Agonist activity at FPR3 (unknown origin) transfected in human HL60 cells assessed as induction of Ca2+ mobilization relative to WKYMVm; type: cell-based; conditions: HL-60; in short: as §1
T7 sequence (whole entry): T1 sequence (P25089 whole entry)

Compound | EC50 [1] | Activity [2] | EC50 [3] | EC50 [4] | Efficacy [5] | Efficacy [6] | EC50 [7] | Efficacy [8] | EC50 [9] | EC50 [10] | Efficacy [11]
Cc1cc(Cc2ccc(C(N)=O)cc2)c(=O)n(CC(=O)Nc2ccc(Br)cc2)n1 | > 50 µM | Non-toxic | > 50 µM | 29.3 µM | 80% | 40% | 27.2 µM |  |  |  | 
Cc1cc(Cc2cccc(Cl)c2)c(=O)n(CC(=O)Nc2ccc(I)cc2)n1 | > 50 µM | Non-toxic | > 50 µM |  | 35% | 55% |  | 90% |  |  | 
COc1cccc(Cc2cc(C3CCCCC3)nn(CC(=O)Nc3ccc(Br)cc3)c2=O)c1 | > 50 µM | Non-toxic | > 50 µM |  |  | 80% |  | 65% |  |  | 
Cc1cc(Cc2cccc(Cl)c2)c(=O)n(CC(=O)Nc2ccc(Br)cc2)n1 | > 50 µM | Non-toxic | > 50 µM |  |  | 100% |  | 90% |  |  | 
Cc1cc(Cc2ccccc2)c(=O)n(CC(=O)Nc2ccc3c(c2)OCO3)n1 | > 50 µM | Non-toxic | > 50 µM | 6.9 µM |  | 55% | > 50 µM | 75% | 4.2 µM | 6.1 µM | 
COc1cccc(Cc2ccnn(CC(=O)Nc3ccc(Br)cc3)c2=O)c1 | > 50 µM | Non-toxic | 14.6 µM |  | 60% | 125% |  |  |  |  | 25%
COc1ccc(Nc2cc(C)nn(CC(=O)Nc3ccc(Br)cc3)c2=O)cc1 | > 50 µM | Non-toxic | > 50 µM |  | 110% | 100% |  | 105% |  |  | 
Cc1cc(N)c(=O)n(CC(=O)Nc2ccc(Br)cc2)n1 | > 50 µM | Non-toxic | > 50 µM |  | 85% | 115% |  |  |  |  | 
COc1cccc(C(=O)c2cc(C)nn(CC(=O)Nc3ccc(Br)cc3)c2=O)c1 | > 50 µM | Non-toxic | > 50 µM |  | 110% | 140% |  | 115% |  |  | 
COc1cccc(C(=O)Nc2cc(C)nn(CC(=O)Nc3ccc(Br)cc3)c2=O)c1 | > 50 µM | Non-toxic | > 50 µM |  | 100% | 120% |  | 110% |  |  | 
COc1ccc(-c2cc(C)nn(CC(=O)Nc3ccc(Br)cc3)c2=O)cc1 | > 50 µM | Non-toxic | > 50 µM |  |  | 55% |  | 70% |  |  | 
Cc1cc(Cc2ccccc2)c(=O)n(CC(=O)Nc2ccc(Br)cc2)n1 | > 50 µM | Non-toxic | > 50 µM | 5.5 µM | 20% | 50% | 11.6 µM |  |  |  | 
COc1cccc(Cc2cc(C(C)C)nn(CC(=O)Nc3ccc(Br)cc3)c2=O)c1 | > 50 µM | Non-toxic | 17.4 µM |  | 90% | 135% |  | 110% |  |  | 30%
Cc1cc(Cc2ccsc2)c(=O)n(CC(=O)Nc2ccc(Br)cc2)n1 | > 50 µM | Non-toxic | > 50 µM |  | 65% | 100% |  | 115% |  |  | 
CCc1cc(Cc2cccc(OC)c2)c(=O)n(CC(=O)Nc2ccc(I)cc2)n1 | > 50 µM | Non-toxic | > 50 µM |  | 65% | 70% |  | 90% |  |  | 
Cc1cc(Cc2ccoc2)c(=O)n(CC(=O)Nc2ccc(Br)cc2)n1 | > 50 µM | Non-toxic | > 50 µM |  | 75% | 100% |  | 125% |  |  | 
COc1cccc(Cc2cc(-c3ccccc3)nn(CC(=O)Nc3ccc(Br)cc3)c2=O)c1 | > 50 µM | Non-toxic | > 50 µM |  | 25% | 110% |  | 115% |  |  | 
Cc1cc(Cc2cccc(F)c2)c(=O)n(CC(=O)Nc2ccc(Br)cc2)n1 | > 50 µM | Non-toxic | > 50 µM |  |  | 110% |  | 130% |  |  | 
Cc1cc(Cc2cccs2)c(=O)n(CC(=O)Nc2ccc(Br)cc2)n1 | > 50 µM | Non-toxic | 10.2 µM |  | 60% | 140% |  | 80% |  |  | 25%
COc1cc(Cc2cc(C)nn(CC(=O)Nc3ccc(I)cc3)c2=O)cc(OC)c1 | > 50 µM | Non-toxic | > 50 µM |  |  | 80% |  | 75% |  |  | 
Cc1cc(Cc2cccnc2)c(=O)n(CC(=O)Nc2ccc(Br)cc2)n1 | > 50 µM | Non-toxic | > 50 µM |  | 90% | 85% |  | 120% |  |  | 
